Source: ChEMBL document CHEMBL2412970, “Synthesis and anticancer activity of 2,4-disubstituted furo[3,2-b]indole derivatives” (Eur J Med Chem, 2013)
Activity calls are given as the source filed them. The calls are words filed in the database; no cut-off is given here.

Columns and labels:
A498 [1] = experiment: Induction of apoptosis in human A498 cells assessed as late apoptotic cells at 0.5 uM after 36 hrs by AnnexinV/FITC-propidium iodide staining-based flow cytometry (reference value: 9.6%); type: functional
Method in brief: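 Flow cytometry with annexin V-FITC/PI double labeling of A498 cells treated for 12, 24, 36 or 48 h; untreated cells served as the 0 h control. Stained in binding buffer for 15 min at room temperature in the dark, with more binding buffer added just before analysis. Annexin V+/PI− (Q4) counted as early apoptotic and annexin V+/PI+ (Q2) as late apoptotic.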

A498 [2] = experiment: Induction of apoptosis in human A498 cells assessed as early apoptotic cells at 0.5 uM after 48 hrs by AnnexinV/FITC-propidium iodide staining-based flow cytometry (reference value: 3.9%); type: functional
BT-549 = experiment: Cytotoxicity against human BT549 cells after 48 hrs by sulforhodamine B assay; type: functional; settings: BT-549, 48 h
Hs-578T = experiment: Cytotoxicity against human Hs578T cells after 48 hrs by sulforhodamine B assay; type: functional
TK-10 = experiment: Cytotoxicity against human TK10 cells after 48 hrs by sulforhodamine B assay; type: functional; settings: TK-10, 48 h
OVCAR-4 = experiment: Cytotoxicity against human OVCAR4 cells after 48 hrs by sulforhodamine B assay; type: functional; settings: OVCAR-4, 48 h
OVCAR-3 = experiment: Cytotoxicity against human OVCAR3 cells after 48 hrs by sulforhodamine B assay; type: functional; settings: OVCAR-3, 48 h
SNB-75 = experiment: Cytotoxicity against human SNB75 cells after 48 hrs by sulforhodamine B assay; type: functional; settings: SNB-75, 48 h
NCI-H460 = experiment: Cytotoxicity against human NCI-H460 cells after 48 hrs by sulforhodamine B assay; type: functional; settings: NCI-H460, 48 h
A549 = experiment: Cytotoxicity against human A549/ATCC cells after 48 hrs by sulforhodamine B assay; type: functional; settings: A549, 48 h
A498 [3] = experiment: Cell cycle arrest in human A498 cells assessed as accumulation at G0/G1 phase at 0.5 uM after 48 hrs by propidium iodide staining-based flow cytometry (reference value: 78.70 +/- 0.02%); type: functional
A498 [4] = experiment: Cell cycle arrest in human A498 cells assessed as accumulation at sub-G1 phase at 0.5 uM after 48 hrs by propidium iodide staining-based flow cytometry (reference value: 0.10 +/- 0.07%); type: functional
A498 [5] = experiment: Induction of apoptosis in human A498 cells assessed as reduction in mitochondrial membrane potential at 0.5 uM after 12 to 48 hrs by JC-1 staining-based flow cytometry; type: functional, cell-based
Method in brief: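 A498 cells at 1 × 10⁶ cells/mL, untreated or treated for 12–48 h, were stained with JC-1 working solution for 10–15 min and analysed by flow cytometry. High-potential cells show intense red JC-1 aggregate fluorescence; loss of potential is scored as the population with reduced red fluorescence.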

A498 [6] = experiment: Induction of apoptosis in human A498 cells assessed as caspase-3 activation at 0.5 uM after 24 hrs by Western blotting analysis; type: functional, cell-based
Method in brief: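 A498 cells exposed for 6, 12, 24, 36 or 48 h, then washed in PBS and lysed. Lysates were held on ice for 30 min and spun at 12 000g for 20 min. Supernatant protein was measured by Bradford assay, run on 10% SDS-PAGE and transferred to nitrocellulose. Blots were probed for AIF, Endo G, Apaf-1, cytochrome c, caspase 9 and caspase 3, with β-actin as loading control; n = 3 independent experiments.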

A498 [7] = experiment: Induction of cell cycle arrest at G2/M phase in human A498 cells assessed as increase in CDK1 expression at 0.5 uM after 6 hrs by Western blotting analysis; type: functional, cell-based
Method in brief: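 A498 cells exposed to 0.5 µM for 6, 12, 24, 36 or 48 h, then lysed on ice 30 min and spun 12 000g 20 min. Protein measured by Bradford; 20 µg per lane run on 10% SDS-PAGE, transferred to nitrocellulose, probed for cyclin B1 and CDK1, β-actin as loading control; n = 3 independent experiments.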

A498 [8] = experiment: Cell cycle arrest in human A498 cells assessed as accumulation at sub-G1 phase at 0.5 uM by propidium iodide staining-based flow cytometry; type: functional; settings: TDE = time-dependent effect
A498 [9] = experiment: Cell cycle arrest in human A498 cells assessed as accumulation at G2/M phase at 0.5 uM after 48 hrs by propidium iodide staining-based flow cytometry (reference value: 5.39 +/- 0.01%); type: functional
K562 = experiment: Cytotoxicity against human K562 cells after 48 hrs by sulforhodamine B assay; type: functional; settings: K562, 48 h
[10] = Cytotoxicity against human H460 cells after 48 hrs by MTT assay; type: functional, cell-based; settings: NCI-H460, 48 h
Method in brief: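 Cells were treated with a range of concentrations for 48 h. Viability was read by MTT: formazan was dissolved in DMSO and absorbance read at 570 nm. Untreated or 0.1% DMSO cells served as control. Data are mean from three independent experiments. HL-60, H460 and COLO 205 were kept in RPMI-1640 with 10% FBS and penicillin/streptomycin.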

[11] = read-out: pLC50 (the source's name) (converted)

OCc1ccc(Cn2c3ccccc3c3oc(CO)cc32)o1
Activity (A498 [1]): 20.3%
Activity (A498 [2]): 41%
GI50 (BT-549): 3.89 µM
CC50 (BT-549; [11]): > 100 µM
TGI (BT-549; read-out: pTGI (converted)): 61.7 µM
GI50 (Hs-578T): > 100 µM
CC50 (Hs-578T; [11]): > 100 µM
TGI (Hs-578T; read-out: pTGI): > 100 µM
GI50 (TK-10): 0.537 µM
CC50 (TK-10; [11]): > 100 µM
TGI (TK-10; read-out: pTGI (converted)): 3.24 µM
GI50 (OVCAR-4): 4.27 µM
CC50 (OVCAR-4; [11]): > 100 µM
TGI (OVCAR-4; read-out: pTGI): > 100 µM
GI50 (OVCAR-3): 8.91 µM
CC50 (OVCAR-3; [11]): > 100 µM
TGI (OVCAR-3; read-out: pTGI): > 100 µM
GI50 (SNB-75): 46.8 µM
CC50 (SNB-75; [11]): > 100 µM
TGI (SNB-75; read-out: pTGI): > 100 µM
GI50 (NCI-H460): > 100 µM
CC50 (NCI-H460; [11]): > 100 µM
TGI (NCI-H460; read-out: pTGI): > 100 µM
GI50 (A549): 64.6 µM
CC50 (A549; [11]): > 100 µM
TGI (A549; read-out: pTGI): > 100 µM
Activity (A498 [3]): 71.26%
Activity (A498 [4]): 12.76%
Activity (A498 [5]): Active
Activity (A498 [6]): Active
Activity (A498 [7]): Active
Activity (A498 [8]): tde
Activity (A498 [9]): 18.09%
GI50 (K562): 45.7 µM
CC50 (K562; [11]): > 100 µM
TGI (K562; read-out: pTGI): > 100 µM
IC50 [10]: 74.1 µM
